Shown are actives, neighbours in structure and some others; about 5.8% of the full set was active somewhere.
KDM4C inh – blocks human GASC-1 (KDM4C) demethylase activity | 96,000 tested, 0.15% active | inhibition, % at 12.5 µM | Q9H3R0 | GST-KDM4C 2-372, H3K9me3 peptide, LANCE TR-FRET;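 active = mean replicate inhibition above about 25%, with at least 55% of replicates also reaching it, limit read from the data, passing the limit was not always enough; inconclusive = only one of those two conditions met; inactive = neither condition met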
Target sequence (Q9H3R0 2-372 limits assumed): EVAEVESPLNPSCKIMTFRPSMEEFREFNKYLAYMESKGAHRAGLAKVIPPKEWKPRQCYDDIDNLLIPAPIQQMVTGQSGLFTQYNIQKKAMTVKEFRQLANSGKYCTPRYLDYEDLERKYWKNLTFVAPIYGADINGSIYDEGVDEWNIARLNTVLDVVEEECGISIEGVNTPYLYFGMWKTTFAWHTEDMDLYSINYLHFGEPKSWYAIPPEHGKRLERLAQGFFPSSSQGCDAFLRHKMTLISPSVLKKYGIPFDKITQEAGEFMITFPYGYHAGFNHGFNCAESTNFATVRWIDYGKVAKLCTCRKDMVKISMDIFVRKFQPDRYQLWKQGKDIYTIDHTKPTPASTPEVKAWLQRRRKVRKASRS
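Assay system: GST-GASC-1 enzyme fragment 2-372 | Amount: 10 nM enzyme | Medium: HEPES buffer, pH 7.5, plus ascorbate | Reagent: H3K9me3 peptide substrate, Fe(II), 2-oxoglutarate | Doses: Single-point compound screen | Incubation: 30 min demethylation and 1 h detection at room temperature | Measured by: LANCE TR-FRET, excitation 340 nm, emissions 618 and 671 nm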
IDH1 mut inh – blocks human IDH1 R132H reductase activity. O75874. diaphorase/resazurin fluorescence, 60 min. inhibition, % at 10 µM. 70,000 tested, 0.18% active. AID 624101; in the data active = inhibition above about 34%; inconclusive = no clear call, values can overlap the other calls; inactive = below about 11%
Pf Dd2 inh – P. falciparum Dd2 growth inhibition; SYBR Green, 72 h; active compounds read low; activity change, % at 10 µM; 94,000 tested, 2.3% active; AID 1159554; in the data active = activity change below about -80%; inconclusive = no clear call, values can overlap the other calls
T cruzi growth-1 – T. cruzi proliferation inhibition; T. cruzi beta-gal in NIH3T3, GalScreen luminescence, 90 h; inhibition, % at 8.34 µM; 77,000 tested, 5.9% active; AID 624255;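 active = mean inhibition above about 93%, with at least 55% of replicates each passing it, limit read from the data, passing the limit was not always enough; inconclusive = only one of those two conditions holds; inactive = neither condition holds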
T cruzi growth-2 – blocks T. cruzi growth in NIH3T3 host cells; T. cruzi beta-gal in NIH3T3, GalScreen luminescence, 90 h; inhibition, % at 8.35 µM; 5,600 tested, 72% active; shares compounds with T cruzi growth-1;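 active = mean replicate inhibition above about 95% and at least 55% of replicates individually reaching it, limit read from the data; inconclusive = only one of the two criteria is met; inactive = neither criterion is met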
T cruzi growth-3 – inhibitors of T. cruzi proliferation | shares compounds with T cruzi growth-1 | T. cruzi beta-gal in NIH3T3, GalScreen luminescence, 90 h | inhibition, % at 2.09 µM | 5,600 tested, 21% active | AID 651740;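 active = mean inhibition above about 95%, with at least 55% of replicates also reaching it, limit read from the data; inconclusive = meets just one of the two conditions; inactive = meets neither condition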
3T3 cytotox – NIH/3T3 (mouse) viability loss; shares compounds with T cruzi growth-1; AID 651742; NIH/3T3 viability, CellTiter-Glo ATP luminescence, 90 h; 5,600 tested, 14% active; cytotoxicity (signal decrease), % at 8.35 µM;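 active = mean signal decrease across replicates above about 35% based on untreated-well scatter, with enough replicates individually passing, limit read from the data; inconclusive = no rule stated though some were filed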
NIH3T3 tox 2 – kills mouse NIH/3T3 fibroblasts | shares compounds with T cruzi growth-1 | NIH/3T3 viability, CellTiter-Glo ATP luminescence, 90 h | inhibition, % at 24.9 µM | 5,600 tested, 56% active | AID 651744;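 active = mean loss of cell viability signal at or above a set limit, and enough replicates individually reaching it; inconclusive = meets only the mean limit or only the replicate share; inactive = meets neither condition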
A number is an active result; 0 = inactive; ? = inconclusive; - = not tested or not shown.

SMILES	KDM4C inh	IDH1 mut inh	Pf Dd2 inh	T cruzi growth-1	T cruzi growth-2	T cruzi growth-3	3T3 cytotox	NIH3T3 tox 2
C[C@@H]1CN([C@@H](C)CO)S(=O)(=O)c2ccc(C#Cc3ccccn3)cc2O[C@H]1CN(C)Cc1ccccc1	0	0	0	86	?	103	0	33
CC(C)NC(=O)N(C)C[C@@H]1Oc2cc(C#Cc3cccc(F)c3)ccc2S(=O)(=O)N([C@@H](C)CO)C[C@H]1C	0	0	0	0	-	-	-	-
C[C@@H]1CCCCO[C@H](CN(C)C(=O)Nc2ccc(C(F)(F)F)cc2)[C@H](C)CN([C@@H](C)CO)C(=O)c2cc(NC(=O)Nc3ccc(C(F)(F)F)cc3)ccc2O1	0	-	0	116.1	108.0	113.3	0	0
O=C(O)[C@@H]1[C@@H](CO)[C@@H]2Cn3c(ccc(C4=CCCCC4)c3=O)[C@@H]2N1C(=O)c1ccccc1F	0	-	0	0	-	-	-	-
COc1ccc(CN(C)C[C@H]2OCCCC[C@@H](C)Oc3ccc(NC(=O)Cc4ccccc4)cc3C(=O)N([C@H](C)CO)C[C@H]2C)cc1	0	-	0	0	-	-	-	-
C[C@@H]1CN([C@H](C)CO)C(=O)c2ccccc2-c2ccccc2CO[C@H]1CN(C)S(=O)(=O)c1cccs1	0	-	0	?	0	0	0	?
C[C@@H]1CN([C@@H](C)CO)C(=O)CCCn2cc(nn2)CO[C@@H]1CN(C)C(=O)Nc1ccc(F)cc1	0	-	0	0	-	-	-	-
CO[C@@H](CN(C)S(=O)(=O)c1cccc(Cl)c1)[C@H](C)CN([C@@H](C)CO)S(=O)(=O)c1ccc(Cl)cc1	0	0	0	102.7	?	0	?	75.6
COc1ccc(S(=O)(=O)N(C)C[C@@H]2Oc3c(NC(=O)Nc4cccc5ccccc45)cccc3C(=O)N([C@@H](C)CO)C[C@H]2C)cc1	0	0	-	-	-	-	-	-
Cc1ccc(S(=O)(=O)Nc2ccc3c(c2)C(=O)N([C@@H](C)CO)C[C@@H](C)[C@H](CN(C)S(=O)(=O)c2ccc(F)cc2)OCCCC[C@H](C)O3)cc1	0	0	0	121	110	0	0	0
O=C(c1cccc(F)c1)N1CCCCN2[C@H](CO)[C@H](c3ccc(-c4cccnc4)cc3)[C@@H]2C1	0	-	0	?	103	0	0	0
C[C@H]1CCCCO[C@H](CN(C)C(=O)c2ccncc2)[C@@H](C)CN([C@@H](C)CO)C(=O)c2cc(NC(=O)c3ccncc3)ccc2O1	0	-	0	0	-	-	-	-
NCC[C@H]1CC[C@H](NC(=O)CCN2CCCCC2)[C@@H](CO)O1	0	0	0	-	-	-	-	-
CC(C)NC(=O)N(C)C[C@@H]1OCCCC[C@@H](C)Oc2ccc(N(C)C)cc2C(=O)N([C@H](C)CO)C[C@H]1C	0	0	0	0	-	-	-	-
C[C@@H]1CN([C@@H](C)CO)S(=O)(=O)c2ccc(-c3ccccc3)cc2O[C@@H]1CN(C)Cc1cccc(F)c1	0	-	0	123.1	0	112.1	0	107.1
CO[C@H](CN(C)C(=O)Nc1ccc(C(F)(F)F)cc1)[C@H](C)CN(Cc1ccccc1Cl)[C@@H](C)CO	0	0	0	114	101	100	50	104
C[C@H]1CCCCO[C@@H](CN(C)C(=O)Nc2ccc(C(F)(F)F)cc2)[C@@H](C)CN([C@@H](C)CO)C(=O)c2cc(NS(C)(=O)=O)ccc2O1	0	0	0	109	107	0	0	0
O=C(C[C@@H]1C[C@H]2c3cc(NC(=O)Nc4ccccc4F)ccc3O[C@H]2[C@H](CO)O1)NCc1ccc2c(c1)OCO2	0	0	0	0	-	-	-	-
C[C@H](CO)N1C[C@H](C)[C@@H](CN(C)Cc2ccc(Oc3ccccc3)cc2)Oc2c(NC(=O)Nc3ccc4c(c3)OCO4)cccc2C1=O	0	-	0	?	109	0	0	0
COCC(=O)N1CCCCN2[C@@H](CO)[C@@H](c3ccc(C#Cc4ccc(OC)cc4)cc3)[C@@H]2C1	0	-	0	0	-	-	-	-
C[C@H](CO)N1C[C@H](C)[C@H](CN(C)CC2CC2)OCCCC[C@H](C)Oc2ccc(NS(=O)(=O)c3ccc(Cl)cc3)cc2C1=O	0	-	0	0	-	-	-	-
C[C@H](CO)N1C[C@H](C)[C@H](CN(C)S(=O)(=O)c2ccccc2)Oc2ncc(C#Cc3ccc(F)cc3)cc2C1=O	0	0	0	?	107	0	0	0
COc1cccc(CN2CC3(CN(CC4CC4)C3)c3c([nH]c4cc(OC)ccc34)[C@@H]2CO)c1	0	-	0	-	-	-	-	-
N#C[C@@H]1[C@@H](c2ccc(-c3cccc(F)c3)cc2)[C@H](CO)N1C(=O)NC1CCCC1	0	-	0	97	105	0	0	38
COc1ccc(S(=O)(=O)N(C)C[C@H]2Oc3cc(C4=CCCC4)ccc3S(=O)(=O)N([C@H](C)CO)C[C@H]2C)cc1	0	0	0	122	103	0	0	57
SMILES	KDM4C inh	IDH1 mut inh	Pf Dd2 inh	T cruzi growth-1	T cruzi growth-2	T cruzi growth-3	3T3 cytotox	NIH3T3 tox 2
CC(C)NC(=O)N(C)C[C@H]1Oc2cc(C#Cc3ccc(F)cc3)ccc2S(=O)(=O)N([C@@H](C)CO)C[C@@H]1C	0	0	0	0	-	-	-	-
CCCC(=O)Nc1ccc2c(c1)OC[C@@H](C)N(Cc1ccc(-c3ccccn3)cc1)C[C@H](C)[C@H](OC)CN(C)C2=O	0	0	0	0	-	-	-	-
CC(C)C#Cc1ccc([C@@H]2[C@H](CO)N3CCCCN(C(=O)Nc4ccccc4)C[C@@H]23)cc1	0	-	0	0	-	-	-	-
C/C=C/c1ccc([C@H]2[C@@H](CO)N(CC3CCCCC3)[C@H]2CNC(C)C)cc1	-	-	0	-	-	-	-	-
COCC#Cc1ccc2c(c1)O[C@H](CN(C)S(=O)(=O)c1cccc(F)c1)[C@H](C)CN([C@H](C)CO)S2(=O)=O	0	0	-82	107	0	0	0	63
C[C@@H]1CN([C@H](C)CO)C(=O)CCCn2nncc2CO[C@H]1CN(C)Cc1ccc(C(=O)Nc2ccccc2N)cc1	0	-	0	109	101	0	0	31
CCc1csc(N2[C@H](C#N)[C@H](c3ccc(-c4ccc(F)cc4)cc3)[C@@H]2CO)n1	0	-	0	102.0	100.6	109.9	0	36.9
CC(C)C#Cc1ccc([C@@H]2[C@H](CO)N3CCCCN(C(=O)NC(C)C)C[C@@H]23)cc1	0	-	0	103	101	0	0	85
COCC(=O)N(C)C[C@@H]1Oc2ncc(Br)cc2C(=O)N([C@@H](C)CO)C[C@@H]1C	0	0	0	-	-	-	-	-

Screening results (PubChem BioAssay)
